According to ChEMBL document CHEMBL4138082 (Eur J Med Chem, 2017):

How the values were obtained:
HepG2 = experiment: Antiproliferative activity against human HepG2 cells after 72 hrs by MTT assay; assay type: functional, cell-based; details: HepG2, 72 h
How it was run: (§1)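 MTT assay. Cells were seeded and grown 24 h at 37 °C in 5% CO2, then exposed to compound or left untreated for 72 h. MTT (5 mg/mL stock) was added for 4 h and the formazan dissolved in DMSO. OD was read at 570 nm. IC50 is the concentration giving 50% growth inhibition, reported as mean ± SD of three independent experiments. Vehicle reference was 0.1% DMSO.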

[1] = Selectivity index, ratio of IC50 for human L02 cells to IC50 for human HepG2 cells; assay type: toxicity; details: L02 cells and HepG2 cells, read-out: Ratio IC50
How it was run: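 MTT assay: cells grown 24 h at 37 °C, 5% CO2, then exposed 72 h; MTT (5 mg/mL) added for 4 h, formazan dissolved in DMSO, OD read at 570 nm. Vehicle 0.1% DMSO. Three independent experiments.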

PC-3 = experiment: Antiproliferative activity against human PC3 cells after 72 hrs by MTT assay; assay type: functional, cell-based; details: PC-3, 72 h; how it was run: as §1
HT-29 = experiment: Antiproliferative activity against human HT-29 cells after 72 hrs by MTT assay; assay type: functional, cell-based; details: HT-29, 72 h; how it was run: as §1
L02 = experiment: Cytotoxicity against human L02 cells assessed as reduction in cell viability after 72 hrs by MTT assay; assay type: cell-based; details: L02, 72 h; how it was run: as §1
[2] = Drug metabolism in human L02 cells assessed as NO release by measuring nitrite formation at 100 uM after 1 hr by Griess assay; assay type: ADME, cell-based; details: l02, 1 h
How it was run: (§2)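 HepG-2 or L-02 cells were exposed to 100 µM of each compound for 60 min and then harvested. Lysates were mixed with Griess reagent for 10 min at 37 °C and absorbance was read at 550 nm. NO release is expressed as nitrite, reported as mean ± SD of three independent experiments.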

[3] = Drug metabolism in human HepG2 cells assessed as NO release by measuring nitrite formation at 100 uM after 1 hr by Griess assay; assay type: ADME, cell-based; details: hepg2, 1 h; how it was run: as §2

## C[C@H]1CCC/C=C/[C@@H]2C[C@H](OC(=O)CCCC(=O)OCCCOc3no[n+]([O-])c3S(=O)(=O)c3ccccc3)C[C@H]2[C@H](O)/C=C/C(=O)O1
HepG2
  IC50: 0.75 µM
[1]
  selectivity ratio: 9
PC-3
  IC50: 0.16 µM
HT-29
  IC50: 1.6 µM
L02
  IC50: 6.7 µM

## C[C@H]1CCC/C=C/[C@@H]2C[C@H](O)C[C@H]2[C@H](O)/C=C/C(=O)O1 [BREFELDIN A]
HepG2
  IC50: 0.35 µM
PC-3
  IC50: 0.068 µM
HT-29
  IC50: 0.16 µM
L02
  IC50: < 0.0004 µM

## O=C(O)c1ccccc1C(=O)OCCCOc1no[n+]([O-])c1S(=O)(=O)c1ccccc1
HepG2
  IC50: > 10 µM
PC-3
  IC50: 4.9 µM
HT-29
  IC50: > 10 µM
L02
  IC50: 40 µM

## C[C@H]1CCC/C=C/[C@@H]2C[C@H](OC(=O)c3ccccc3C(=O)OCCCOc3no[n+]([O-])c3S(=O)(=O)c3ccccc3)C[C@H]2[C@H](OC(=O)c2ccccc2C(=O)OCCCOc2no[n+]([O-])c2S(=O)(=O)c2ccccc2)/C=C/C(=O)O1
HepG2
  IC50: 4 µM
[1]
  selectivity ratio: 2
PC-3
  IC50: 1.3 µM
HT-29
  IC50: 4.4 µM
L02
  IC50: 9.8 µM

## C[C@H]1CCC/C=C/[C@@H]2C[C@H](OC(=O)c3ccccc3C(=O)OCCOc3no[n+]([O-])c3S(=O)(=O)c3ccccc3)C[C@H]2[C@H](O)/C=C/C(=O)O1
HepG2
  IC50: 0.54 µM
[1]
  selectivity ratio: 11
PC-3
  IC50: 0.064 µM
HT-29
  IC50: 0.28 µM
L02
  IC50: 5.9 µM

## C[C@H]1CCC/C=C/[C@@H]2C[C@H](O)C[C@H]2[C@H](OC(=O)c2ccccc2C(=O)OCCCOc2no[n+]([O-])c2S(=O)(=O)c2ccccc2)/C=C/C(=O)O1
HepG2
  IC50: 0.62 µM
[1]
  selectivity ratio: 10
PC-3
  IC50: 0.15 µM
HT-29
  IC50: 0.86 µM
L02
  IC50: 5.9 µM

## O=c1[nH]cc(F)c(=O)[nH]1 [FLUOROURACIL]
HT-29
  IC50: 4.9 µM

## C[C@H]1CCC/C=C/[C@@H]2C[C@H](O)C[C@H]2[C@H](OC(=O)c2ccccc2C(=O)OCCOc2no[n+]([O-])c2S(=O)(=O)c2ccccc2)/C=C/C(=O)O1
HepG2
  IC50: 0.82 µM
[1]
  selectivity ratio: 7
PC-3
  IC50: 0.11 µM
HT-29
  IC50: 0.4 µM
L02
  IC50: 5.7 µM

## C[C@H]1CCC/C=C/[C@@H]2C[C@H](OC(=O)CCC(=O)OCCCOc3no[n+]([O-])c3S(=O)(=O)c3ccccc3)C[C@H]2[C@H](O)/C=C/C(=O)O1
HepG2
  IC50: 1.3 µM
[1]
  selectivity ratio: 6
PC-3
  IC50: 0.73 µM
HT-29
  IC50: 0.91 µM
L02
  IC50: 7.8 µM

## C[C@H]1CCC/C=C/[C@@H]2C[C@H](O)C[C@H]2[C@H](OC(=O)CCCC(=O)OCCCOc2no[n+]([O-])c2S(=O)(=O)c2ccccc2)/C=C/C(=O)O1
HepG2
  IC50: 1.8 µM
[1]
  selectivity ratio: 4
PC-3
  IC50: 0.095 µM
HT-29
  IC50: 5.7 µM
L02
  IC50: 6.7 µM

## C[C@H]1CCC/C=C/[C@@H]2C[C@H](OC(=O)CCC(=O)OCCOc3no[n+]([O-])c3S(=O)(=O)c3ccccc3)C[C@H]2[C@H](OC(=O)CCC(=O)OCCOc2no[n+]([O-])c2S(=O)(=O)c2ccccc2)/C=C/C(=O)O1
[2]
  Drug metabolism: 19.5 µM
HepG2
  IC50: 0.51 µM
[1]
  selectivity ratio: 12
PC-3
  IC50: 0.056 µM
HT-29
  IC50: 0.22 µM
[3]
  Drug metabolism: 98.4 µM
L02
  IC50: 5.9 µM

## O=C(O)c1ccccc1C(=O)OCCOc1no[n+]([O-])c1S(=O)(=O)c1ccccc1
HepG2
  IC50: > 10 µM
PC-3
  IC50: 9.9 µM
HT-29
  IC50: > 10 µM
L02
  IC50: 37 µM

## C[C@H]1CCC/C=C/[C@@H]2C[C@H](OC(=O)CCC(=O)O)C[C@H]2[C@H](O)/C=C/C(=O)O1
HepG2
  IC50: 1.6 µM
[1]
  selectivity ratio: 6
PC-3
  IC50: 1.6 µM
HT-29
  IC50: 6.3 µM
L02
  IC50: 9.5 µM

## C[C@H]1CCC/C=C/[C@@H]2C[C@H](OC(=O)c3ccccc3C(=O)OCCOc3no[n+]([O-])c3S(=O)(=O)c3ccccc3)C[C@H]2[C@H](OC(=O)c2ccccc2C(=O)OCCOc2no[n+]([O-])c2S(=O)(=O)c2ccccc2)/C=C/C(=O)O1
[2]
  Drug metabolism: 20.6 µM
HepG2
  IC50: 0.55 µM
[1]
  selectivity ratio: 11
PC-3
  IC50: 0.13 µM
HT-29
  IC50: 0.23 µM
[3]
  Drug metabolism: 89.3 µM
L02
  IC50: 6.2 µM

## O=C(O)CCC(=O)OCCCOc1no[n+]([O-])c1S(=O)(=O)c1ccccc1
HepG2
  IC50: 6.4 µM
[1]
  selectivity ratio: 5
PC-3
  IC50: > 10 µM
HT-29
  IC50: > 10 µM
L02
  IC50: 29 µM

## C[C@H]1CCC/C=C/[C@@H]2C[C@H](O)C[C@H]2[C@H](OC(=O)CCC(=O)OCCOc2no[n+]([O-])c2S(=O)(=O)c2ccccc2)/C=C/C(=O)O1
HepG2
  IC50: 0.51 µM
[1]
  selectivity ratio: 10
PC-3
  IC50: 0.12 µM
HT-29
  IC50: 0.23 µM
L02
  IC50: 5 µM

## O=C(O)CCCC(=O)OCCOc1no[n+]([O-])c1S(=O)(=O)c1ccccc1
HepG2
  IC50: 4 µM
[1]
  selectivity ratio: 8
PC-3
  IC50: 5.1 µM
HT-29
  IC50: > 10 µM
L02
  IC50: 32 µM

## C[C@H]1CCC/C=C/[C@@H]2C[C@H](OC(=O)c3ccccc3C(=O)OCCCOc3no[n+]([O-])c3S(=O)(=O)c3ccccc3)C[C@H]2[C@H](O)/C=C/C(=O)O1
HepG2
  IC50: 0.62 µM
[1]
  selectivity ratio: 9
PC-3
  IC50: 0.095 µM
HT-29
  IC50: 0.3 µM
L02
  IC50: 5.4 µM

## C[C@H]1CCC/C=C/[C@@H]2C[C@H](OC(=O)CCCC(=O)OCCCOc3no[n+]([O-])c3S(=O)(=O)c3ccccc3)C[C@H]2[C@H](OC(=O)CCCC(=O)OCCCOc2no[n+]([O-])c2S(=O)(=O)c2ccccc2)/C=C/C(=O)O1
[2]
  Drug metabolism: 23.4 µM
HepG2
  IC50: 0.38 µM
[1]
  selectivity ratio: 13
PC-3
  IC50: 0.083 µM
HT-29
  IC50: 0.62 µM
[3]
  Drug metabolism: 92.3 µM
L02
  IC50: 5.1 µM

## C[C@H]1CCC/C=C/[C@@H]2C[C@H](OC(=O)CCCC(=O)OCCOc3no[n+]([O-])c3S(=O)(=O)c3ccccc3)C[C@H]2[C@H](O)/C=C/C(=O)O1
[2]
  Drug metabolism: 14.6 µM
HepG2
  IC50: 0.82 µM
[1]
  selectivity ratio: 6
PC-3
  IC50: 0.059 µM
HT-29
  IC50: 0.18 µM
[3]
  Drug metabolism: 65.2 µM
L02
  IC50: 5.1 µM

## C[C@H]1CCC/C=C/[C@@H]2C[C@H](OC(=O)CCC(=O)OCCCOc3no[n+]([O-])c3S(=O)(=O)c3ccccc3)C[C@H]2[C@H](OC(=O)CCC(=O)OCCCOc2no[n+]([O-])c2S(=O)(=O)c2ccccc2)/C=C/C(=O)O1
HepG2
  IC50: 0.84 µM
[1]
  selectivity ratio: 9
PC-3
  IC50: 0.12 µM
HT-29
  IC50: 1.2 µM
L02
  IC50: 7.2 µM

## C[C@H]1CCC/C=C/[C@@H]2C[C@H](O)C[C@H]2[C@H](OC(=O)CCC(=O)OCCCOc2no[n+]([O-])c2S(=O)(=O)c2ccccc2)/C=C/C(=O)O1
HepG2
  IC50: 0.73 µM
[1]
  selectivity ratio: 9
PC-3
  IC50: 0.25 µM
HT-29
  IC50: 0.79 µM
L02
  IC50: 6.9 µM

## C[C@H]1CCC/C=C/[C@@H]2C[C@H](O)C[C@H]2[C@H](OC(=O)CCCC(=O)OCCOc2no[n+]([O-])c2S(=O)(=O)c2ccccc2)/C=C/C(=O)O1
[2]
  Drug metabolism: 13.9 µM
HepG2
  IC50: 0.41 µM
[1]
  selectivity ratio: 12
PC-3
  IC50: 0.046 µM
HT-29
  IC50: 0.28 µM
[3]
  Drug metabolism: 68.5 µM
L02
  IC50: 5.1 µM

## C[C@H]1CCC/C=C/[C@@H]2C[C@H](OC(=O)CCC(=O)OCCOc3no[n+]([O-])c3S(=O)(=O)c3ccccc3)C[C@H]2[C@H](O)/C=C/C(=O)O1
HepG2
  IC50: 0.91 µM
[1]
  selectivity ratio: 6
PC-3
  IC50: 0.14 µM
HT-29
  IC50: 0.46 µM
L02
  IC50: 5.2 µM

## O=C(O)CCC(=O)OCCOc1no[n+]([O-])c1S(=O)(=O)c1ccccc1
HepG2
  IC50: > 10 µM
PC-3
  IC50: 3.8 µM
HT-29
  IC50: > 10 µM
L02
  IC50: 36 µM

## O=C(O)CCCC(=O)OCCCOc1no[n+]([O-])c1S(=O)(=O)c1ccccc1
HepG2
  IC50: > 10 µM
PC-3
  IC50: 3.3 µM
HT-29
  IC50: > 10 µM
L02
  IC50: 35 µM
